# Screening results (PubChem BioAssay)
# SIRT5 inh: SIRT5 desuccinylase inhibitors, primary screen, biochemical, fluorescence imaging, single point, set 5; NAD-dependent protein deacylase sirtuin-5, mitochondrial (Homo sapiens), Q9NXA8; Purified SirT5, succinyl-peptide AMC, trypsin-coupled fluorescence; inhibition, % at 15 µM; actives 1.1% (n = 330,000); AID 652115, 2013; in the data active means inhibition above about 15%; inconclusive means no clear call, values can overlap the other calls
# Target sequence (Q9NXA8 whole entry, looked up): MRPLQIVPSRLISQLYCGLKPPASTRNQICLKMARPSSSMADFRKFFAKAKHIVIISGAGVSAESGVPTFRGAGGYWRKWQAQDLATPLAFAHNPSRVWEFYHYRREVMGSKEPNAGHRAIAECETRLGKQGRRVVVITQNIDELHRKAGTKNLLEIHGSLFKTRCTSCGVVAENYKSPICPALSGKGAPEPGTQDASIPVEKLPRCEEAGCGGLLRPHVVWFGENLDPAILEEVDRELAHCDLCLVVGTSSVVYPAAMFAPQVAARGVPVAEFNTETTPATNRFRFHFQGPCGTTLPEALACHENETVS
# C2C12 statin: suppressors of statin myotoxicity in C2C12 myotubes, primary screen, cell-based, single point, plate reader | AID 602340, 2012 | C2C12 myotubes + simvastatin, ATP luminescence, 48 h; scaled: DMSO 0, geranylgeraniol control 100 | actives 0.78% (n = 330,000) | rescue of ATP level, % at 7.49 µM;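 active means mean ATP rescue above about 67%, or every replicate alone reaching that limit, limit read from the data, passing the limit was not always enough; inconclusive means no clear call, values can overlap the other calls; inactive means mean under the limit and some replicate under it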;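 further: myotubes were challenged with 10 µM simvastatin during compound exposure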
# PGC1a acetyl inh: inhibitors of PGC1a acetylation signal, primary screen, cell-based, U2OS, AlphaScreen, inhibitor mode. AlphaScreen anti-acetyl-lysine; with virally co-expressed GCN5 acetyltransferase. inhibition, % at 15.6 µM. actives 0.17% (n = 350,000). AID 651687, 2012;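 active means every replicate shows inhibition of at least 40%; inconclusive means mean inhibition at least 40% but some replicate below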;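 further: 0% = neutral control wells and 100% = positive control wells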
# S100A4 MyoIIA: inhibitors of S100A4-myosin IIA peptide binding, primary screen, biochemical, fluorescence polarization, TAMRA-MyoIIA peptide | Protein S100-A4 (Homo sapiens), P26447 | inhibition, % at 10.7 µM | actives 0.14% (n = 360,000);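 active means mean inhibition of at least 70% across replicates, with every replicate also reaching that level; inconclusive means mean inhibition reaches 70% but some replicates fall short; inactive means mean inhibition below 70%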
# Target sequence (P26447 whole entry, looked up): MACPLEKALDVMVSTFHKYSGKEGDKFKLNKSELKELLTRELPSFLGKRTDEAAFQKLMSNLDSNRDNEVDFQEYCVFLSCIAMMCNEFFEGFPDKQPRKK
#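 Material: S100A4 monomer (human). Medium: Calcium-containing HEPES buffer, pH 7.2. Probe or stimulus: labelled myosin peptide probe, 5 nM. Compound dosing: one concentration per compound. Timing: polarization read 5 min after assay mix addition, stable 5–60 min. Benchmarks: DMSO as neutral control, TFP as positive control.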
# DENV2 CPE: inhibitors of DENV2 cytopathic effect, primary screen, cell-based, plate reader, single concentration; DENV2-infected cells, cytopathic effect rescue; CPE inhibition, % at 9.99 µM; actives 1.7% (n = 350,000); in the data active means CPE inhibition above about 20%, passing the limit was not always enough; inconclusive means no clear call, values can overlap the other calls; tested in BHK-21 cells;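 further: 0% = median of neutral control wells and 100% = median of positive control wells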
# An asterisk follows results filed as active; u = inconclusive; x = not tested or not shown; ! = a repeat was not active. Hits are enriched below; roughly 2.9% of the tested compounds scored in any of these assays.
SMILES,SIRT5 inh,C2C12 statin,PGC1a acetyl inh,S100A4 MyoIIA,DENV2 CPE
C[C@H]1CN([C@@H](C)CO)C(=O)c2cc(NS(=O)(=O)c3cn(C)cn3)ccc2O[C@H]1CN(C)Cc1ccc(Oc2ccccc2)cc1,-4,-18,-5,17,-7
CC(C)(C)OC(=O)N(CCc1ccccc1)Cc1ccccc1OCc1cccc(NC(=O)C2CC2)c1,-1,-8,-13,2,-2
CN1c2ccc(Br)cc2[C@@H]2[C@@H](CCN2C(=O)c2ccc(F)cc2)[C@H]1CO,-5,4,17,-4,-2
O=C(N[C@@H]1CC[C@H](CCNS(=O)(=O)c2ccc(F)cc2)O[C@H]1CO)C1CCOCC1,3,-4,7,9,-7
COC(=O)C[C@@H]1CC[C@H]2[C@H](COc3ccc(NS(=O)(=O)c4ccc(C)cc4)cc3C(=O)N2C)O1,0,10,-12,101*,-5
Cc1ccccc1S(=O)(=O)N1CCCCN2[C@H](CO)[C@@H](c3ccc(-c4ccccc4)cc3)[C@H]2C1,19*,x,-6,-2,-2
COc1cc(NC(=O)c2cc(S(=O)(=O)N3CCCCC3)ccc2N2CCOCC2)cc(OC)c1OC,-1,15,6,-2,63*
C[C@@H]1CN([C@H](C)CO)C(=O)Cc2cc(NC(=O)NC3CCCCC3)ccc2O[C@@H]1CN(C)C(=O)Nc1ccccc1,-4,0,4,1,-9
CN1[C@@H]2c3ccc(C4=CCCCC4)c(=O)n3C[C@H]1[C@H](CO)[C@H]2C(=O)NCCc1ccccc1,x,9,-10,x,x
CCC1(C)Cc2c(sc3nc(NN)n(C)c(=O)c23)CO1 (centres undefined),x,144*,-10,x,x
COc1ccc2c3c(n(C)c2c1)[C@H](CO)NCC31CCN(Cc2ccccc2F)CC1,x,x,0,x,31*
CC(C)CC#Cc1ccc2c(c1)O[C@@H](CN(C)C(=O)c1cnccn1)[C@H](C)CN([C@@H](C)CO)S2(=O)=O,2,-3,6,6,-4
O=C(NC(=S)Nc1nc(-c2ccc(Br)cc2)cs1)c1cccnc1,x,254*,1,x,x
C[C@@H]1CN([C@H](C)CO)C(=O)c2cc(NC(=O)Cc3ccccc3)ccc2O[C@@H]1CN(C)S(=O)(=O)c1cccs1,-1,-2,4,7,-16
Nc1[nH]c(C(=O)c2ccccc2)c(-c2cc(F)ccc2Br)c1C(=O)NCCc1c[nH]c2ccccc12,1,x,x,0,29*
O=C(c1cccc(F)c1)N1CC2(C1)[C@@H](c1ccccc1)[C@@H](CO)N2C(=O)C1CCCC1,-15,x,-3,-4,78*
CC(C)(C)OC(=O)N1CCCC(C(=O)Nc2cccc(C(=O)NCCc3ccccc3)c2)C1 (centres undefined),-2,4,-22,-3,-3
C[C@H]1CN([C@@H](C)CO)C(=O)c2c(c3ccccc3n2C)-c2ccccc2CO[C@H]1CN(C)C(=O)Nc1ccc(-c2ccccc2)cc1,-1,x,31,0,-2
O=S(=O)(N[C@@H]1CC[C@@H](CCn2cc(-c3cccnc3)nn2)O[C@@H]1CO)c1ccccc1,-1,-5,-2,-5,10
C[C@@H]1CCCCO[C@@H](CN(C)C(=O)Nc2ccc3c(c2)OCO3)[C@H](C)CN([C@@H](C)CO)C(=O)c2cc(N(C)C)ccc2O1,x,-32,-11,x,x
COc1ccc(S(=O)(=O)Nc2ccc3c(c2)C(=O)N([C@H](C)CO)C[C@H](C)[C@H](CN(C)C(=O)Nc2ccccc2)OCCCC[C@H](C)O3)cc1,1,11,-18,108*,3
Cc1ccc(S(=O)(=O)N(C)C[C@@H]2OCCCC[C@@H](C)Oc3ccc(NC(=O)C4CCCCC4)cc3C(=O)N([C@H](C)CO)C[C@@H]2C)cc1,x,-40,0,x,-7
Cc1noc(C)c1NC(=O)N(C)C[C@H]1OCCCC[C@H](C)Oc2ccc(NS(=O)(=O)c3ccc(F)cc3)cc2C(=O)N([C@@H](C)CO)C[C@@H]1C,0,-45,x,-13,0
CCC(=O)N(C)C[C@H]1Oc2ncc(C#CCc3ccccc3)cc2C(=O)N([C@H](C)CO)C[C@H]1C,0,16,1,-8,20
C=CC[C@H](CC(=O)N[C@H](CO)Cc1ccccc1)C(=O)N[C@H](COC(=O)[C@@H](CC=C)Cc1ccc(F)cc1)Cc1c[nH]c2ccccc12,x,-13,7,x,x
SMILES,SIRT5 inh,C2C12 statin,PGC1a acetyl inh,S100A4 MyoIIA,DENV2 CPE
CC1(C(=O)NS(=O)(=O)c2ccccc2C(F)(F)F)CCN1C(=O)CCc1ccccc1 (centres undefined),2,3,15,5,49*
O=C(C[C@H]1CC[C@H](NS(=O)(=O)c2ccc(F)cc2)[C@H](CO)O1)NCc1ccncn1,8,2,-3,-34,23*
C#CCN1C(=O)[C@]2(OCCC=C[C@H]2C)c2ccccc21,2,x,x,2,77*
C[C@@H]1CN([C@@H](C)CO)C(=O)c2cc(NC(=O)C3CC3)ccc2O[C@@H]1CN(C)Cc1ccc(Oc2ccccc2)cc1,3,11,-1,6,79*
C[C@H](CO)N1C[C@H](C)[C@@H](CN(C)Cc2cccc(C(=O)O)c2)Oc2cc(C3=CCCCC3)ccc2S1(=O)=O,7,12,4,-10,4
CCCNC(=O)N1[C@@H](CO)[C@@H](c2ccccc2)[C@@H]1CNC(C)=O,3,2,3,15,-6
COc1cccc(S(=O)(=O)N(C)C[C@@H]2Oc3cc(C4=CCCCC4)ccc3S(=O)(=O)N([C@@H](C)CO)C[C@@H]2C)c1,21*,-29,-8,2,-2
Cc1noc(C)c1NC(=O)Nc1ccc2c(c1)CC(=O)N([C@@H](C)CO)C[C@@H](C)[C@@H](CN(C)C(=O)Nc1ccccc1)O2,-7,2,11,-2,-8
COc1cccc(NC(=O)N(C)C[C@H]2OCc3cn(nn3)CCCC(=O)N([C@H](C)CO)C[C@H]2C)c1,x,-6,2,x,x
O=C(C[C@@H]1C[C@@H]2c3cc(NC(=O)Cc4ccncc4)ccc3O[C@@H]2[C@@H](CO)O1)NCCN1CCCCC1,1,7,7,-3,77*
O=C(NCc1cccnc1)c1nc(-c2ccc(C(F)(F)F)cc2)no1,0,x,x,15,1
CC1CC(C)CN(S(=O)(=O)c2ccc3c(c2)oc(=O)n3CC(=O)NCc2cccnc2)C1 (centres undefined),22*,15,4,-2,-4
